Columns and labels:
[1] = Cytotoxicity against human MA9.3 cells after 48 hrs by MTT assay; format: functional, cell-based
Summary of the method: (§1)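 Cells seeded at 4 × 10^4/well and held overnight at 37°C. Exposed 48 h to freshly dissolved compound. Cells were then pelleted, the medium replaced with fresh medium holding MTT (5 mg/mL stock), and incubated 4 h. Formazan dissolved in DMSO and read at 575 nm. IC50 from a four-parameter sigmoid fit. Triplicates, assay run twice. MA9.3RAS (MLL-AF9 + NrasG12D-transformed CD34+ cells) grown in IMDM with 20% bovine calf serum. Cord-blood CD34+ cells grown in the same medium plus SCF, IL-3, IL-6, Flt-3L and TPO.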

[2] = Selectivity ratio of IC50 for human primary CD34+ blood stem cells to IC50 for human MA9.3 cells; settings: primary CD34+ blood stem cells versus MA9.3 cells, read-out: Ratio IC50
[3] = Decrease in ROS level in human MA9.3 cells assessed as fluorescence intensity at 20 uM DCF fluorescence assay (reference value: 1.06 +/- 0.13 no_unit); format: functional
Homo sapiens = species: Homo sapiens; assay: Decrease in ROS level in human MA9.3 cells at 20 uM DCF fluorescence assay; format: functional, cell-based; settings: TDE = time-dependent effect
Summary of the method: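 Actively growing MA9.3RAS cells suspended in 1× HBSS at 4×10^5 cells/ml. DCF-DA added to 10 μM final, with HBSS alone as blank. Compound added in HBSS to 20 μM final. Plate held at 37°C and fluorescence (ex 485/em 535 nm) read every 15 min for 1 h, with light exposure limited. Mean ± SD of six replicates, unpaired t-test.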

[4] = Cytotoxicity against human CD34-positive blood stem/progenitor cells after 48 hrs by MTT assay; format: cell-based; summary of the method: as §1
[5] = Decrease in KEAP1 protein expression in human MA9.3 cells at 20 uM after 24 hrs relative to control

SMILES | IC50 [1] | selectivity ratio [2] | also measured
COc1cc(/C=C/C(=O)N2CCC=CC2=O)cc(OC)c1OC [PIPLARTINE] | 2 µM | 3.7 | 
O=C(COc1ccccc1)Nc1cc(O)ccc1O | 3 µM |  | 
CN(CC(=O)Nc1cccc(O)c1)c1ccccc1 | > 100 µM |  | 
CN(CC(=O)Nc1cc(O)ccc1O)C1CCCCC1 | 9 µM | 3.8 | 
CC(=O)Nc1cc(O)ccc1O | 35 µM |  | 
O=C(CO)Nc1cc(O)ccc1O | 12 µM |  | 
O=C(CSc1ccccc1)Nc1cc(O)ccc1O | 5 µM |  | 
CCCN(C)CC(=O)Nc1cc(O)ccc1O | 18 µM |  | 
CN(CC(=O)Nc1cc(O)ccc1O)c1ccccc1 | 6 µM | 2 | 
NC1=CC(=O)C=CC1=O | 16 µM |  | 
O=C(CNC1CCCCC1)Nc1cc(O)ccc1O | 2 µM | 11.5 | Flu intensity [3]: 4.31; Activity (Homo sapiens): tde; Activity [4]: Non-toxic; Ratio [5]: 0.65
O=C(CNc1ccccc1)Nc1cc(O)ccc1O | 13 µM |  | 
CN(CC(=O)NC1=CC(=O)C=CC1=O)c1ccccc1 | 21 µM |  | 
CN(CC(=O)Nc1ccccc1O)c1ccccc1 | > 100 µM |  | 
COc1ccc(OC)c(NC(=O)CN(C)c2ccccc2)c1 | > 100 µM |  | 
C=C1C(=O)O[C@@H]2[C@H]3O[C@]3(C)CC/C=C(\C)CC[C@@H]12 | 3 µM | 2.1 | 

From ChEMBL document CHEMBL3351603, “Design of a hydrogen peroxide-activatable agent that specifically targets cancer cells” (Bioorg Med Chem, 2014)
